Test results reported in ChEMBL document CHEMBL1154804, “Diterpenes, sesquiterpenes, and a sesquiterpene-coumarin conjugate from Jatropha integerrima” (J Nat Prod, 2009).
In brackets after ≈: the same amount, converted by molar mass. Activity calls are given as the source filed them. The rule behind the calls is not given here.

Columns and labels:
[1] = system: Plasmodium falciparum; assay: Antiplasmodial activity against multidrug-resistant Plasmodium falciparum K1 assessed as [3H]hypoxanthine incorporation after 24 hrs by microtiter plate scintillation counting; format: functional, organism-based
In short: (§1)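 K1 multidrug-resistant P. falciparum kept in continuous culture (Trager–Jensen). In vitro activity measured by a microculture radioisotope technique (Desjardins method). The highest level tested was 10 µg/mL.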

[2] = system: Mycobacterium tuberculosis; assay: Antitubercular activity against Mycobacterium tuberculosis H37Ra at 200 ug/ml after 4 days by microplate alamar blue assay; format: functional, organism-based
In short: (§2)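 M. tuberculosis H37Ra tested in an Alamar Blue microplate assay. Values are given as MIC in µg/mL. The highest level tested was 200 µg/mL.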

[3] = system: Vero; assay: Cytotoxicity against african green monkey Vero cells at 50 ug/ml by sulforhodamine B assay; format: cell-based; settings: chlorocebus sabaeus
In short: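 African green monkey kidney fibroblasts (Vero) exposed to test material at 50 µg/mL; cell growth read by a colorimetric method (Skehan and coworkers).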

[4] = system: Plasmodium falciparum; assay: Antiplasmodial activity against multidrug-resistant Plasmodium falciparum K1 assessed as [3H]hypoxanthine incorporation at 10 ug/ml after 24 hrs by microtiter plate scintillation counting; format: functional, organism-based; in short: as §1
[5] = system: Vero; assay: Cytotoxicity against african green monkey Vero cells by sulforhodamine B assay; format: cell-based; settings: chlorocebus sabaeus
In short: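 Vero cells were described as African green monkey kidney fibroblasts. Read-out was by the colorimetric method of Skehan and coworkers. Compounds were tested up to 50 µg/mL.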

[6] = system: Mycobacterium tuberculosis; assay: Antitubercular activity against Mycobacterium tuberculosis H37Ra after 4 days by microplate alamar blue assay; format: functional; settings: 96 h; in short: as §2

SMILES | IC50 [1] | Activity [2] | Activity [3] | Activity [4] | IC50 [5] | MIC [6]
C=C1CC[C@@H]2[C@H](c3c(C)c(O)c4c(c31)C(=O)[C@](C)(O)C4)C2(C)C | 4.1 µg/mL | inactive | Non-toxic | – | – | –
C=C1CC[C@@H]2[C@H](c3c(C)c(O)c4c(c31)C(=O)[C@@](C)(O)C4)C2(C)C | – | inactive | – | inactive | 49.4 µg/mL (≈ 158 µM) | –
C[C@H]1[C@@H](O)O[C@@H]2O[C@@]3(C)CC[C@H]4[C@H](C)CC[C@@H]1[C@@]24OO3 [ARTENIMOL] | 4 nM | – | – | – | – | –
C=C(C)[C@@H]1CC[C@]23CO[C@@]4(OO2)C2=C(C(=O)C(C)=C[C@@H]1[C@@H]23)[C@H](O)[C@H]4C [CANIOJANE] | 3.3 µg/mL | – | – | – | 12.9 µg/mL (≈ 37.5 µM) | 25 µg/mL (≈ 72.6 µM)
Cc1c2ccncc2c(C)c2c1[nH]c1ccccc12 [ELLIPTECINE] | – | – | – | – | 0.7 µg/mL (≈ 2.84 µM) | –
NNC(=O)c1ccncc1 [ISONIAZID] | – | – | – | – | – | 0.1 µg/mL (≈ 0.729 µM)
C=C1CC[C@@H]2[C@H](c3c(C)c(O)c4c(c31)C(=O)[C@@H](C)C4)C2(C)C [JATROPHOLONE A] | 5.4 µg/mL | inactive | Non-toxic | – | – | –
C=C1CC[C@@H]2[C@H](c3c(C)c(O)c4c(c31)C(=O)[C@H](C)C4)C2(C)C [JATROPHOLONE B] | – | inactive | Non-toxic | inactive | – | –
NC[C@H]1O[C@H](O[C@H]2[C@H](O)[C@@H](O[C@H]3O[C@H](CO)[C@@H](O)[C@H](N)[C@H]3O)[C@H](N)C[C@@H]2N)[C@H](O)[C@@H](O)[C@@H]1O [KANAMYCIN] | – | – | – | – | – | 2.5 µg/mL (≈ 5.16 µM)
